From ChEMBL document CHEMBL1144718, “Novel 3-aroylpyrazolo[5,1-c][1,2,4]benzotriazine 5-oxides 8-substituted, ligands at GABAA/benzodiazepine receptor complex: synthesis, pharmacological and molecular modeling studies” (Bioorg Med Chem, 2008) come the findings set out here.

The structures appear in SMILES notation. Calls of active or inactive are those of the source. The rule behind the calls is not given here.

Test [1] is described as follows: Displacement of [3H]flumazenil from GABAA/BzR complex in bovine cerebral cortex membrane. The format is cell membranes, Bos taurus. The gist of the method:
(§1)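 Bovine cerebral cortex membranes in 50 mM Tris-citrate pH 7.4 incubated with [3H]Ro15-1788 (1–2 nM) for 1 h at 4 °C to equilibrium; nonspecific binding with 10^-5 M diazepam; DMSO ≤1%. Ki from ≥6 concentrations (10^-9–10^-5 M) by curve fitting and Cheng–Prusoff; percent inhibition at 10 µM; five determinations, triplicate.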

Test [2] relates to Mus musculus. Description: Anticonvulsant activity against pentylenetetrazole-induced seizure in CD1 Albino mouse assessed as shock latency at 30 mg/kg, po after 30 mins. The format is functional. A digest of the protocol: (§2)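 Male CD-1 mice (22–24 g), compound suspended in 1% CMC (sonicated) given po in 10 ml/kg; 30 min later PTZ 90 mg/kg sc (in saline). Latency (s) to shock and to convulsions recorded; clonic generalized convulsions counted over 30 min.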

Test [3] deals with Mus musculus. As to the kind of experiment: Anticonvulsant activity against pentylenetetrazole-induced seizure in CD1 Albino mouse assessed as convulsant latency at 10 mg/kg, po after 30 mins. The format is functional. The gist of the method:
as §2

Test [4] has as its system Mus musculus. Description: Sedative activity in CD1 albino mouse assessed as reduction of curiosity at 3 mg/kg, po after 30 mins by hole-board test. The format is functional, organism-based. Details: dose 3 mg/kg. A digest of the protocol: (§3)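 Hole-board: male CD-1 mice given compound po (1% CMC) and placed individually on the board 30 min later, free to explore panel and holes for 5 min; spontaneous motility and exploration (panel and hole movements) scored.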

Test [5] deals with Mus musculus. As to the kind of experiment: Increase in learning and memory performance in CD1 albino mouse at 30 mg/kg, po after 24 hrs by passive avoidance test. In kind it is functional, organism-based. Details: dose 30 mg/kg. The gist of the method:
(§4)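 Passive avoidance in male CD-1 mice treated po 30 min before training; retention tested 24 h later. Latency to enter the dark compartment measured, maximum 60 s (training) and 180 s (retention). Means ± SEM of 15–18 mice.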

Test [6] relates to Mus musculus. As to the kind of experiment: Anxiolytic effect in CD1 albino mouse at 30 mg/kg, po after 30 mins by light-dark box test. In kind it is functional, organism-based. Further details: dose 30 mg/kg. The gist of the method: (§5)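 Male CD-1 mice (22–24 g); test agent po in 1% CMC, 30 min before a light/dark box session; time (s) spent in the illuminated compartment measured. Means ± SEM of 14–21 mice.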

In test [7] the test system is Mus musculus. As to the kind of experiment: Effect on ethanol-induced sleeping time in CD1 Albino mouse assessed as increase in duration of loss of righting reflex at 3 mg/kg, po after 30 mins. In kind it is functional, organism-based. Further details: dose 3 mg/kg. A digest of the protocol:
(§6)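 Male CD-1 mice dosed po (1% CMC suspension); ethanol 4 g/kg ip given 30 min after the compound. Sleep time taken as duration of loss of righting reflex, end-point 150 min.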

Test [8] deals with Mus musculus. Description: Increase in learning and memory performance in CD1 albino mouse at 10 mg/kg, po after 24 hrs by passive avoidance test. The format is functional, organism-based. Further details: dose 10 mg/kg. A digest of the protocol: as §4
For test [9], the system named is Mus musculus. As to the kind of experiment: Effect on ethanol-induced sleeping time in CD1 Albino mouse assessed as increase in duration of loss of righting reflex at 10 mg/kg, po after 30 mins. The format is functional, organism-based. Details: dose 10 mg/kg. A digest of the protocol: as §6
In test [10] the test system is Mus musculus. Description: Effect on ethanol-induced sleeping time in CD1 Albino mouse assessed as increase in duration of loss of righting reflex at 30 mg/kg, po after 30 mins. The format is functional, organism-based. Further details: dose 30 mg/kg. The gist of the method:
as §6

The test system of test [11] is Mus musculus. As to the kind of experiment: Effect on motor coordination in CD1 Albino mouse assessed as number of falls in 30 secs at 30 mg/kg, po after 30 mins by rotarod test relative to control. The format is functional. The gist of the method:
(§7)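 Rota-rod at 16 rpm in male CD-1 mice after po dosing in 1% CMC; number of falls in 30 s counted at 15, 30, 45 and 60 min post-administration.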
(In general: The rotarod test checks motor coordination on a turning rod.)

In test [12] the test system is Mus musculus. As to the kind of experiment: Sedative activity in CD1 albino mouse assessed as reduction of curiosity at 30 mg/kg, po after 30 mins by hole-board test. The format is functional, organism-based. Details: dose 30 mg/kg. The gist of the method:
as §3

The test system of test [13] is Mus musculus. Description: Anxiolytic effect in CD1 albino mouse at 10 mg/kg, po after 30 mins by light-dark box test. In kind it is functional, organism-based. Details: dose 10 mg/kg. A digest of the protocol: as §5
In test [14] the test system is Mus musculus. As to the kind of experiment: Anticonvulsant activity against pentylenetetrazole-induced seizure in CD1 Albino mouse assessed as convulsant latency at 3 mg/kg, po after 30 mins. The format is functional. The gist of the method:
as §2

For test [15], the system named is Mus musculus. Description: Anticonvulsant activity against pentylenetetrazole-induced seizure in CD1 Albino mouse assessed as shock latency at 10 mg/kg, po after 30 mins. The format is functional. A digest of the protocol:
as §2

The test system of test [16] is Mus musculus. Description: Effect on motor coordination in CD1 Albino mouse assessed as number of falls in 30 secs at 3 mg/kg, po after 30 mins by rotarod test. The format is functional. The gist of the method: as §7
For test [17], the system named is Mus musculus. Description: Anticonvulsant activity against pentylenetetrazole-induced seizure in CD1 Albino mouse assessed as convulsant latency at 30 mg/kg, po after 30 mins. The format is functional. The gist of the method:
as §2

Test [18] has as its system Mus musculus. Description: Effect on motor coordination in CD1 Albino mouse assessed as number of falls in 30 secs at 10 mg/kg, po after 30 mins by rotarod test relative to control. The format is functional. A digest of the protocol:
as §7

The test system of test [19] is Mus musculus. Description: Anticonvulsant activity against pentylenetetrazole-induced seizure in CD1 Albino mouse assessed as shock latency at 3 mg/kg, po after 30 mins. In kind it is functional. A digest of the protocol:
as §2

A further test is filed under the species Bos taurus. As to the kind of experiment: Displacement of [3H]flumazenil from GABAA/BzR complex in bovine cerebral cortex membrane at 10 uM. In kind it is cell membranes. The gist of the method: as §1
(In general: In a radioligand displacement assay an active substance lowers the binding of a labelled ligand.)

Test [20] relates to Mus musculus. As to the kind of experiment: Amnesic activity in CD1 albino mouse at 1 mg/kg, ip. The format is functional, organism-based. Further details: dose 1 mg/kg. A digest of the protocol:
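Male CD-1 mice (22–24 g) given drug ip in 0.9% saline at 10 ml/kg. Passive-avoidance training followed treatment, and retention was tested 24 h later. Read-out was latency to enter the dark compartment in both sessions, capped at 60 s (training) and 180 s (retention). Means ± SEM of 15–18 mice.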

Test [21] concerns Mus musculus. As to the kind of experiment: Sedative activity in CD1 albino mouse assessed as reduction of spontaneous motility at 3 mg/kg, ip after 20 mins by hole-board test. In kind it is functional, organism-based. Details: dose 3 mg/kg. The gist of the method:
(§8)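 Hole-board test in male CD-1 mice (22–24 g) after an ip dose in saline (10 ml/kg). Each mouse explored the panel and holes alone for 5 min. Spontaneous motility was scored as panel movements and curiosity as exploration of the holes.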

Test [22] deals with Mus musculus. Description: Anticonvulsant activity against pentylenetetrazole-induced seizure in CD1 Albino mouse assessed as convulsant latency at 1 mg/kg, ip after 20 mins. The format is functional, organism-based. Details: dose 1 mg/kg. The gist of the method:
(§9)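 In male CD-1 mice (22–24 g), drug in saline was given ip at 10 ml/kg; the test ran 20 min later. PTZ 90 mg/kg sc was the convulsant. Latency (s) to shock and to convulsions was scored, and clonic generalized convulsions were counted over 30 min. Significance was set at P < 0.05 versus controls.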

In test [23] the test system is Mus musculus. Description: Sedative activity in CD1 albino mouse assessed as reduction of curiosity at 3 mg/kg, ip after 20 mins by hole-board test. In kind it is functional, organism-based. Details: dose 3 mg/kg. A digest of the protocol: as §8
The test system of test [24] is Mus musculus. As to the kind of experiment: Anticonvulsant activity against pentylenetetrazole-induced seizure in CD1 Albino mouse assessed as shock latency at 1 mg/kg, ip after 20 mins. The format is functional, organism-based. Details: dose 1 mg/kg. A digest of the protocol:
as §9

On to `CCOc1ccc2c(c1)n1ncc(C(=O)c3cccs3)c1n[n+]2[O-]`, for which, in test [1], the Ki (as a rule, the equilibrium dissociation constant of an inhibitor or competing ligand from its target) amounted to 45 nM.
The same measure, in the same setting: with `CCOc1ccc2c(c1)n1ncc(C(=O)c3ccc[nH]3)c1n[n+]2[O-]` the figure was 1840 nM; with `O=C(c1ccsc1)c1cnn2c1n[n+]([O-])c1ccc(Cl)cc12`, 121 nM.
The compound `CCOc1ccc2c(c1)n1ncc(C(=O)c3ccc(OC)cc3)c1n[n+]2[O-]` had a Ki in [1] of 919 nM.
The same measure, in the same setting: for `O=C(c1ccco1)c1cnn2c1n[n+]([O-])c1ccc(Oc3ccccc3)cc12` the value was 7 nM; for `O=C(c1ccc[nH]1)c1cnn2c1nnc1ccc(Cl)cc12`, 1940 nM.
With `O=C(c1cccs1)c1cnn2c1n[n+]([O-])c1ccc(Oc3ccccc3)cc12`, the Activity in the test on Mus musculus [2] is 614.1 s; in the test on Mus musculus [3] it was 542.6 s; with Mus musculus [11], 2 count; in the test with Mus musculus [14], 460.3 s; with Mus musculus [15], 279.7 s; with Mus musculus [16], 0.8 count. For the same compound, the Activity in the test with Mus musculus [17] is 766.6 s; in the test on Mus musculus [18], 1.6 count; in the test on Mus musculus [19], 224.5 s. For the same compound, the result in the test on Mus musculus [4], in the test on Mus musculus [5], in the test with Mus musculus [6], in the test with Mus musculus [7], in the test with Mus musculus [8] and in the test with Mus musculus [9] was Active. Further, the outcome in the test with Mus musculus [10], in the test with Mus musculus [12] and with Mus musculus [13] was Active. Further, in test [1], the affinity corresponds to a Ki of 8.9 nM.
`O=Cc1cnn2c1n[n+]([O-])c1ccc(Cl)cc12`: the inhibition (commonly the share of the control response that was lost under treatment) in the test listed under Bos taurus was determined as 64%.
Regarding `O=C(c1cccs1)c1cnn2c1nnc1ccc(Oc3ccccc3)cc12`, the affinity in [1], expressed as Ki, was 14.7 nM.
Still for that read-out and setting: with `Cn1cccc1C(=O)c1cnn2c1n[n+]([O-])c1ccc(Cl)cc12` the figure was 5200 nM; with `O=C(c1ccc2c(c1)OCO2)c1cnn2c1n[n+]([O-])c1ccc(Cl)cc12`, 2900 nM.
Still for that read-out and setting: for `O=C(c1ccco1)c1cnn2c1n[n+]([O-])c1ccc(Cl)cc12` the value was 72 nM; for `CCOc1ccc2c(c1)n1ncc(C(C)=O)c1n[n+]2[O-]`, 902 nM.
With `CN1C(=O)CN=C(c2ccccc2)c2cc(Cl)ccc21` [DIAZEPAM], the result with Mus musculus [20], with Mus musculus [21] and in the test on Mus musculus [23] was Active. The outcome in the test with Mus musculus [22] and with Mus musculus [24] was inactive. The compound also gave a Ki in test [1] of 10 nM.
`CCOc1ccc2c(c1)n1ncc(C(=O)c3cccnc3)c1n[n+]2[O-]` yielded a Ki in test [1] of 2000 nM.
